Measured values of several laboratories.
Lines come from different studies, so protocols differ.
Organism: Plasmodium falciparum
Observed: parasite growth

c1ccc2sc(-c3ccnc(Nc4ccc(CN5CCC(N6CCCC6)CC5)cc4)n3)cc2c1  inhibition (SYBR Green; 3D7; 1 µM; blood stage): > 75%
COc1cnc(Nc2ccnc3cc(-c4ccc(S(=O)(=O)N5CCN(C)CC5)cc4)ccc23)cn1  EC50 (D6; drug-resistant strain, blood stage): 130 nM
O=C(Nc1cc(F)ccc1C(=O)O)c1ccc(-c2ccccc2)cc1  inhibition (SYBR Green; NF54; 10 µM; 96 h; blood stage): 17.2%
CCn1cc(C(=O)O)c(=O)c2cc(F)c(N3CCC(C)CC3)cc21  EC50 (3D7; 72 h; blood stage): > 10000 nM
CN1CCN(S(=O)(=O)c2ccc(-c3ccc4c(Nc5ccnnc5)ccnc4c3)cc2)CC1  EC50 (D6; drug-resistant strain, blood stage): 2100 nM
O=C(Nc1ccc(F)cc1C(=O)O)c1ccc(-c2ccccc2)cc1  inhibition (SYBR Green; NF54; 10 µM; 96 h; blood stage): 12.7%
CN1CCN(c2ncc(-c3ccc4c(Nc5cnccn5)ccnc4c3)cn2)CC1  EC50 (D6; drug-resistant strain, blood stage): 26 nM
CCn1cc(-c2nc(C)no2)c(=O)c2cc(F)c(N3CCC(Cc4ccccc4)CC3)cc21  EC50 (3D7; 72 h; blood stage): 9 nM
COc1ccc(Nc2ccnc3cc(Nc4nccc(N5CCN(C)CC5)n4)ccc23)cc1Cl  EC50 (D6; drug-resistant strain, blood stage): 99 nM
CCn1cc(-c2nnc(-c3cccnc3)o2)c(=O)c2cc(F)c(N3CCC(C)CC3)cc21  EC50 (3D7; 72 h; blood stage): > 10000 nM
C[C@@H]1CC[C@H]2[C@@H](C)C(=O)O[C@@H]3O[C@@]4(C)CC[C@@H]1[C@]32OO4  IC50 (W2; drug-resistant strain, blood stage): 15 nM
CCCC1CCN(c2cc3c(cc2F)c(=O)c(-c2nc(C)no2)cn3CC)CC1  EC50 (3D7; 72 h; blood stage): 8 nM
Cc1ccc(-c2ccccc2C(=O)Nc2c(C)cccc2C(=O)O)cc1  inhibition (NF54; 2 µM; 48 h; gametocyte): 55%
CCN(CC)CCCC(C)Nc1ccnc2cc(Cl)ccc12 (centres unmarked)  IC50 (D6; 72 h; blood stage): 0.016 µg/mL
c1cnc(Nc2ccnc3cc(-c4cn[nH]c4)ccc23)cn1  EC50 (D6; drug-resistant strain, blood stage): 940 nM
CCn1cc(-c2nc(C)no2)c(=O)c2cc(F)c(N3CCC(C)(C)CC3)cc21  EC50 (3D7; 72 h; blood stage): 1480 nM
O=C(Nc1c(F)cccc1C(=O)O)c1ccc(-c2ccccc2)cc1  inhibition (NF54; 2 µM; 48 h; gametocyte): 38.8%
